Publication PMC7025391 (The Lancet. Oncology, 2019)
Where two headings read alike, the source gives them in different places.

Experiments:
[1] = tested on: patients with recurrent EOC or BC; assay: Phase 1b 3+3 dose escalation: DLTs, MTD and RP2D; assay type: in vivo, human
Summary of the method: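 Classic 3+3 design with continuous 28-day cycles: oral alpelisib q.d. plus olaparib tablets b.i.d. Levels were 250/100 mg, 250/200 mg, 300/200 mg and 200/200 mg. Escalation followed 0/3 or 1/6 DLTs in cycle 1, graded by CTCAE v4.03. DLTs were prespecified grade ≥3 treatment-related toxicities. Monitoring was weekly in cycles 1–2, then day 1 of each cycle. Six EOC patients were then expanded at the MTD.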

[2] = Pharmacokinetics: steady state Cmax of alpelisib and olaparib; assay type: in vivo, human; settings: combination; for Effect of the other drug's dosing on Cmax: dose levels 0-3; for Steady state Cmax compared with monotherapy: day 8, 2 hours post dosing
Summary of the method: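 Blood sampled for alpelisib and olaparib levels on cycle 1 day 1 (time 0) and on days 8 and 15 at 0, 1, 2, 4 and 8 h after dosing both agents. Patients took oral alpelisib once daily and olaparib tablets twice daily, continuously on 28-day cycles, at alpelisib 200–300 mg with olaparib 100–200 mg.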

[3] = tested on: EOCs that are gBRCAwt but HRD positive and platinum resistant; settings: gBRCAwt but HRD positive and platinum resistant EOC; QUADRA study; cited from earlier work
EOC patients = settings: cited from earlier work
patients = settings: olaparib monotherapy, SOLO1 study; cited from earlier work

Row | SMILES | MTD and RP2D, alpelisib dose ([1]; orally once daily, combined with olaparib 200 mg twice daily) | Dose proportionality of drug exposure [2] | Effect of the other drug's dosing on Cmax [2] | Steady state Cmax compared with monotherapy [2] | Response to monotherapy [3] | MTD and RP2D, olaparib dose ([1]; orally twice daily (tablet), combined with alpelisib 200 mg once daily) | Objective response rate expected from monotherapy (EOC patients; BRCAwt, platinum-resistant ovarian carcinomas, no ref given) | ORR as monotherapy (EOC patients; gBRCAwt / BRCAwt platinum resistant patients) | Expected response rate of monotherapy (EOC patients; platinum resistant gBRCAmut EOC) | Expected response rate of monotherapy (EOC patients; platinum resistant gBRCAwt EOC) | Expected response rate of monotherapy (EOC patients; platinum sensitive gBRCAmut EOC) | Expected response rate of monotherapy (EOC patients; platinum sensitive gBRCAwt EOC) | Fatigue, share of patients (patients) | Nausea, share of patients (patients) | Vomiting, share of patients (patients)
1 | Cc1nc(NC(=O)N2CCC[C@H]2C(N)=O)sc1-c1ccnc(C(C)(C)C(F)(F)F)c1 [alpelisib] | 200 mg | increasing proportionally with increasing dose | unaffected by olaparib dosing | comparable to values when testing these agents as monotherapy | – | – | – | – | – | – | – | – | – | – | –
2 | NC(=O)c1cccc2cn(-c3ccc([C@@H]4CCCNC4)cc3)nc12 [niraparib] | – | – | – | – | 10% | – | – | – | – | – | – | – | – | – | –
3 | O=C(c1cc(Cc2n[nH]c(=O)c3ccccc23)ccc1F)N1CCN(C(=O)C2CC2)CC1 [olaparib] | – | increasing proportionally with increasing dose | unaffected by alpelisib dosing | comparable to values when testing these agents as monotherapy | – | 200 mg | 4–5% | ~ 5% | 28% | ~ 5% | ≥ 60% | 50% | 63% | 77% | 40%
